This note sets out measurements from ChEMBL document CHEMBL3797186, “Single Residue Substitutions That Confer Voltage-Gated Sodium Ion Channel Subtype Selectivity in the NaV1.7 Inhibitory Peptide GpTx-1” (J Med Chem, 2016).

Positions of bridges follow the written chain, without caps; N, C: chain ends. Residues, ends and D or L forms follow the SMILES beside them.

For assay [1], the target named is Sodium channel protein type 5 subunit alpha (Homo sapiens, UniProt Q14524). Description: Inhibition of human Nav1.5 expressed in HEK293 cells assessed as inward peak current by ion-works quattro patch clamp electrophysiology method. The class given is cell-based. The method, boiled down: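 Stable HEK293 line expressing human NaV1.5, recorded by population patch clamp on the IonWorks Quattro.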
For orientation: The patch-clamp technique gives a direct electrical read-out from membranes.

The target in assay [2] is Sodium channel protein type 9 subunit alpha (Homo sapiens, UniProt Q15858). Description: Inhibition of human Nav1.7 expressed in HEK293 cells assessed as inward peak current by ion-works quattro patch clamp electrophysiology method. The format is cell-based.
Sodium channel protein type 9 subunit alpha, sequence (Q15858 whole entry): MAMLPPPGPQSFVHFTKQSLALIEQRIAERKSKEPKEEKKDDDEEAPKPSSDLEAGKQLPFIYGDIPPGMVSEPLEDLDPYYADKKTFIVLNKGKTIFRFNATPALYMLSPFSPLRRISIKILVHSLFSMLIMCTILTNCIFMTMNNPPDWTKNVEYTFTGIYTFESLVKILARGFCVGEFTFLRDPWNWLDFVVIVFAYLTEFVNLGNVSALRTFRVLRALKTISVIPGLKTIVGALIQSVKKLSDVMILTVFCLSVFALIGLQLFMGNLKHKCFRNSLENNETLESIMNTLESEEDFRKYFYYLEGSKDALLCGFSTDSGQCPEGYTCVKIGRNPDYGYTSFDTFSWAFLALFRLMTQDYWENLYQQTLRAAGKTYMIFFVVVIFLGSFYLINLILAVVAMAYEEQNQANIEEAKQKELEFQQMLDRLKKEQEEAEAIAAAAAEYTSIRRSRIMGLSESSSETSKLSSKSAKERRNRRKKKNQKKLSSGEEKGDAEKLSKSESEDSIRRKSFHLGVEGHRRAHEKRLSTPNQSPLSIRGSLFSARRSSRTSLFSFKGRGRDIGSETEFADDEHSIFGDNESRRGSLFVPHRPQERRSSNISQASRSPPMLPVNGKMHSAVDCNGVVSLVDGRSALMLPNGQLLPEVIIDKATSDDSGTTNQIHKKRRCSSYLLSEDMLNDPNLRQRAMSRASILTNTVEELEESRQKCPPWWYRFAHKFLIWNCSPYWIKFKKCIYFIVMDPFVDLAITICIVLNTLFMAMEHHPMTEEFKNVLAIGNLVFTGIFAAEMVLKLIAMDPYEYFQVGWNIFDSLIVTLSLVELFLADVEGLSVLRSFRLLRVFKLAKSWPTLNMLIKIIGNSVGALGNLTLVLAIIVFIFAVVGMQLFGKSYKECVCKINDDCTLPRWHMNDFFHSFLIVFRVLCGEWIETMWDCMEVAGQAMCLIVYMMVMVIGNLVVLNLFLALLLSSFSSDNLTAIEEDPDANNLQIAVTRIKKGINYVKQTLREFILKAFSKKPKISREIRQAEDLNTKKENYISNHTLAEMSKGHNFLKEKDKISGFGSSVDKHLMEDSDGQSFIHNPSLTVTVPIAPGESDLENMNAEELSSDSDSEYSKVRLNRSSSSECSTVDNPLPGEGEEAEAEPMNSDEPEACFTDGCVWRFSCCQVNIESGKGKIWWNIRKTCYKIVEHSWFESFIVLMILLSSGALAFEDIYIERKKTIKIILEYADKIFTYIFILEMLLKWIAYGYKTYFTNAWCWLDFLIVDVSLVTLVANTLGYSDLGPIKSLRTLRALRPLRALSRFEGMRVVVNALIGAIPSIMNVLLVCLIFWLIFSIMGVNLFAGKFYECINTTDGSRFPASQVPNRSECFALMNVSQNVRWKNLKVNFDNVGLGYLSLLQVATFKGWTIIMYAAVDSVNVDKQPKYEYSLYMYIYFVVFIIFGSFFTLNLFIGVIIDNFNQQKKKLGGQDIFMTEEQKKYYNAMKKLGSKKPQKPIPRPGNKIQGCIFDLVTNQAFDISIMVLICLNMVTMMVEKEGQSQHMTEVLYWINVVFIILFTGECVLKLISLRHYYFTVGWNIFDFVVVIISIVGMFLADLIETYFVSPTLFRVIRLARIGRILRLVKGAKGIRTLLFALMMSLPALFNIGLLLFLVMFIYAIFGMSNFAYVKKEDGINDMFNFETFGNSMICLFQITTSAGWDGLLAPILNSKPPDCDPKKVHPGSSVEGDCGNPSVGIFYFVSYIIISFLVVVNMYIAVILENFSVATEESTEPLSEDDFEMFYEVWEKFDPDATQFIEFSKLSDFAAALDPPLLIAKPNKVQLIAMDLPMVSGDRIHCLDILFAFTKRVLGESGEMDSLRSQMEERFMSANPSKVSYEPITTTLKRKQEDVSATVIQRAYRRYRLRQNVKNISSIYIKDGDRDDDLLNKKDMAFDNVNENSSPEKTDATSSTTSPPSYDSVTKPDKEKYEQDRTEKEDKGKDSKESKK

Sodium channel protein type 5 subunit alpha, sequence (Q14524 whole entry): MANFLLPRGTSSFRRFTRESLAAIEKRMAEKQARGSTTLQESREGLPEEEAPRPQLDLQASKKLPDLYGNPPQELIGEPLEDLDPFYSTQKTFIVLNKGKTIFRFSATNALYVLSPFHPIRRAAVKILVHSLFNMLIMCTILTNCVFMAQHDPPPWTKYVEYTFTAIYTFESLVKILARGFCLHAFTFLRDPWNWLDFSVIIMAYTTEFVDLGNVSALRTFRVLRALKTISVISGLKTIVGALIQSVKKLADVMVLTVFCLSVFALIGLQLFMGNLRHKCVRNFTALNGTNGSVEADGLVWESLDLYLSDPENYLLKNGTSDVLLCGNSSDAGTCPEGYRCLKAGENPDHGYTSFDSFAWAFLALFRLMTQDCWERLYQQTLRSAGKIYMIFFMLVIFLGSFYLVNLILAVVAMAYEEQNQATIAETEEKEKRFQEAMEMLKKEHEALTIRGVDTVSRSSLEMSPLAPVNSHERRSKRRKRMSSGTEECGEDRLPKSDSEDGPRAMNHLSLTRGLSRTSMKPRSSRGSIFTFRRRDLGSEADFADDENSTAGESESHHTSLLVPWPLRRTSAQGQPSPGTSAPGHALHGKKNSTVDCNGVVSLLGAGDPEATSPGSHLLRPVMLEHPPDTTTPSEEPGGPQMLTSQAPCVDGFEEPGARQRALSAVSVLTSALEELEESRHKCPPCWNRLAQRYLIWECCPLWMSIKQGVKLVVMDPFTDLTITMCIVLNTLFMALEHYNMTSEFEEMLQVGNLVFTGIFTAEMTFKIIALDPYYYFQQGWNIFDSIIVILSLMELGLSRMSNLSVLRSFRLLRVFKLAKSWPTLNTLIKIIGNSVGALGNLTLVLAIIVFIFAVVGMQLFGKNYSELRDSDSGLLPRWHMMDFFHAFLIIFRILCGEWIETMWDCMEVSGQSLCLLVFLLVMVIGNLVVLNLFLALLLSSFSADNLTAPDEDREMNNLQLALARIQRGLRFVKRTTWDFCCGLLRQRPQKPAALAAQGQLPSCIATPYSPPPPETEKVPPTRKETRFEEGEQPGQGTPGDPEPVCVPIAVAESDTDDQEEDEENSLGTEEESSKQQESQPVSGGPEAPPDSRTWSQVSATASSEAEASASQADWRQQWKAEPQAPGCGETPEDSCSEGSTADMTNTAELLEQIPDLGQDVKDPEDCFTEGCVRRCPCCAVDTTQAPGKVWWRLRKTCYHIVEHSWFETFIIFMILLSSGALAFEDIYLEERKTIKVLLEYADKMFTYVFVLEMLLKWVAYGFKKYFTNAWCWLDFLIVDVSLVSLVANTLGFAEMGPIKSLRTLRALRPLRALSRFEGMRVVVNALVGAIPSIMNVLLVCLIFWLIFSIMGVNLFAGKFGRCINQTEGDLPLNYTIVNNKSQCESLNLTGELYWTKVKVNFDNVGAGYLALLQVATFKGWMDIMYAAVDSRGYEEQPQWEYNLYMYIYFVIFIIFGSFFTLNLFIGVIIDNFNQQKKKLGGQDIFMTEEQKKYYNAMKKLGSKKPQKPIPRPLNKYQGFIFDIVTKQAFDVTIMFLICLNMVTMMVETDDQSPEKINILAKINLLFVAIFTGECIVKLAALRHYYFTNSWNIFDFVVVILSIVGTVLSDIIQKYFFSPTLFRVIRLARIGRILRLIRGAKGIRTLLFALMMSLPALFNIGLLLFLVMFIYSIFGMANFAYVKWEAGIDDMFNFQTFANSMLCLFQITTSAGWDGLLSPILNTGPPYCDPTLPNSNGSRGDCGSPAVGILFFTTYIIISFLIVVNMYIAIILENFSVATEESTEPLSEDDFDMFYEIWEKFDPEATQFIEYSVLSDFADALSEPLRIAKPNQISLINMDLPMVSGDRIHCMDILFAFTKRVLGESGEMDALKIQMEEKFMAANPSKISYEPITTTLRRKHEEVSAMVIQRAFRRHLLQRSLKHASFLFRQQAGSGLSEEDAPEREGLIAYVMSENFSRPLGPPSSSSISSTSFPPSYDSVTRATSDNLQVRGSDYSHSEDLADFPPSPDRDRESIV

Consider `CC[C@H](C)[C@@H]1NC(=O)[C@@H]2CSSC[C@@H]3NC(=O)[C@H](C(C)C)NC(=O)[C@H](CC(C)C)NC(=O)[C@H](CC(N)=O)NC(=O)[C@@H]4CCCN4C(=O)[C@H](CCCNC(=N)N)NC(=O)[C@H](CSSC[C@H](NC(=O)[C@@H](N)CC(=O)O)C(=O)N[C@@H](CC(C)C)C(=O)NCC(=O)N[C@@H](Cc4ccccc4)C(=O)N[C@@H](CCSC)C(=O)N[C@@H](CCCNC(=N)N)C(=O)N[C@@H](CCCCN)C(=O)N2)NC(=O)[C@H](CSSC[C@@H](C(=O)N[C@@H](CCCCN)C(=O)N[C@@H](CCCCN)C(=O)N[C@H](C(=O)N[C@@H](Cc2ccccc2)C(N)=O)C(C)C)NC(=O)[C@H](Cc2c[nH]c4ccccc24)NC(=O)[C@H](CCCCN)NC(=O)[C@H](Cc2cnc[nH]2)NC(=O)[C@H]([C@@H](C)O)NC(=O)[C@H](CCCNC(=N)N)NC(=O)[C@H](CO)NC3=O)NC(=O)[C@H](CCCCN)NC(=O)[C@H](CC(=O)O)NC(=O)[C@H](CC(N)=O)NC(=O)[C@H](CC(=O)O)NC(=O)[C@@H]2CCCN2C1=O` (H-DCLGFMRKCIPDNDKCCRPNLVCSRTHKWCKKVF-NH2; disulfide 2-17, 9-23, 16-30), for which the IC50 is above 5000 nM in assay [1] and above 4900 nM in assay [2].

As to `CC[C@H](C)[C@@H]1NC(=O)[C@@H]2CSSC[C@@H]3NC(=O)[C@H](C(C)C)NC(=O)[C@H](CC(C)C)NC(=O)[C@H](CC(N)=O)NC(=O)[C@@H]4CCCN4C(=O)[C@H](CCCNC(=N)N)NC(=O)[C@H](CSSC[C@H](NC(=O)[C@H](CC(=O)O)NC(=O)[C@@H](N)CCC(=O)O)C(=O)N[C@@H](CC(C)C)C(=O)NCC(=O)N[C@@H](Cc4ccccc4)C(=O)N[C@@H](CCSC)C(=O)N[C@@H](CCCNC(=N)N)C(=O)N[C@@H](CCCCN)C(=O)N2)NC(=O)[C@H](CSSC[C@@H](C(=O)N[C@@H](CCCCN)C(=O)N[C@@H](Cc2ccc(O)cc2)C(=O)N[C@H](C(=O)N[C@@H](Cc2ccccc2)C(N)=O)C(C)C)NC(=O)[C@H](Cc2c[nH]c4ccccc24)NC(=O)[C@H](CCCCN)NC(=O)[C@H](Cc2cnc[nH]2)NC(=O)[C@H]([C@@H](C)O)NC(=O)[C@H](CCCNC(=N)N)NC(=O)[C@H](CO)NC3=O)NC(=O)[C@H](CCCCN)NC(=O)[C@H](CC(=O)O)NC(=O)[C@H](CC(N)=O)NC(=O)[C@H](CC(=O)O)NC(=O)[C@@H]2CCCN2C1=O`, the IC50 in assay [1] is above 5000 nM; in assay [2], 270 nM.

With `CC[C@H](C)[C@@H]1NC(=O)[C@@H]2CSSC[C@@H]3NC(=O)[C@H](C(C)C)NC(=O)[C@H](CC(C)C)NC(=O)[C@H](CC(N)=O)NC(=O)[C@@H]4CCCN4C(=O)[C@H](CCCNC(=N)N)NC(=O)[C@H](CSSC[C@H](NC(=O)[C@@H](N)CC(=O)O)C(=O)N[C@@H](CC(C)C)C(=O)NCC(=O)N[C@@H](Cc4ccccc4)C(=O)N[C@@H](CCSC)C(=O)N[C@@H](CCCNC(=N)N)C(=O)N[C@@H](CCCCN)C(=O)N2)NC(=O)[C@H](CSSC[C@@H](C(=O)N[C@@H](CCCCN)C(=O)N[C@@H](Cc2ccc(O)cc2)C(=O)N[C@H](C(=O)N[C@@H](Cc2ccccc2)C(N)=O)C(C)C)NC(=O)[C@H](Cc2c[nH]c4ccccc24)NC(=O)[C@H](CCCCN)NC(=O)[C@H](Cc2cnc[nH]2)NC(=O)[C@H](Cc2c[nH]c4ccccc24)NC(=O)[C@H](CCCNC(=N)N)NC(=O)[C@H](CO)NC3=O)NC(=O)[C@H](CCCCN)NC(=O)[C@H](CC(=O)O)NC(=O)[C@H](CC(N)=O)NC(=O)[C@H](CC(=O)O)NC(=O)[C@@H]2CCCN2C1=O` (H-DCLGFMRKCIPDNDKCCRPNLVCSRWHKWCKYVF-NH2; disulfide 2-17, 9-23, 16-30), the IC50 in assay [1] was 3600 nM; in assay [2], 50 nM.

Consider `CC[C@H](C)[C@@H]1NC(=O)[C@@H]2CSSC[C@@H]3NC(=O)[C@H](C(C)C)NC(=O)[C@H](CC(C)C)NC(=O)[C@H](CC(N)=O)NC(=O)[C@@H]4CCCN4C(=O)[C@H](CCCNC(=N)N)NC(=O)[C@H](CSSC[C@H](NC(=O)[C@H](CC(=O)O)NC(=O)[C@@H](N)Cc4c[nH]c5ccccc45)C(=O)N[C@@H](CC(C)C)C(=O)NCC(=O)N[C@@H](Cc4ccccc4)C(=O)N[C@@H](CCSC)C(=O)N[C@@H](CCCNC(=N)N)C(=O)N[C@@H](CCCCN)C(=O)N2)NC(=O)[C@H](CSSC[C@@H](C(=O)N[C@@H](CCCCN)C(=O)N[C@@H](Cc2ccc(O)cc2)C(=O)N[C@H](C(=O)N[C@@H](Cc2ccccc2)C(N)=O)C(C)C)NC(=O)[C@H](Cc2c[nH]c4ccccc24)NC(=O)[C@H](CCCCN)NC(=O)[C@H](Cc2cnc[nH]2)NC(=O)[C@H]([C@@H](C)O)NC(=O)[C@H](CCCNC(=N)N)NC(=O)[C@H](CO)NC3=O)NC(=O)[C@H](CCCCN)NC(=O)[C@H](CC(=O)O)NC(=O)[C@H](CC(N)=O)NC(=O)[C@H](CC(=O)O)NC(=O)[C@@H]2CCCN2C1=O`, for which the results for the IC50 in assay [1] and in assay [2] were above 5000 nM and 200 nM, respectively.

In the case of `CSCC[C@@H]1NC(=O)[C@H](Cc2ccccc2)NC(=O)CNC(=O)[C@H](CC(C)C)NC(=O)[C@@H](NC(=O)[C@@H](N)CC(=O)O)CSSC[C@@H]2NC(=O)[C@@H]3CSSC[C@@H](C(=O)N[C@@H](CCCCN)C(=O)N[C@@H](Cc4ccc(O)cc4)C(=O)N[C@H](C(=O)N[C@@H](Cc4ccccc4)C(N)=O)C(C)C)NC(=O)[C@H](Cc4c[nH]c5ccccc45)NC(=O)[C@H](CCCCN)NC(=O)[C@H](Cc4cnc[nH]4)NC(=O)[C@H]([C@@H](C)O)NC(=O)[C@H](CCCNC(=N)N)NC(=O)[C@H](CO)NC(=O)[C@H](CSSC[C@H](NC(=O)[C@H](CCCCN)NC(=O)[C@H](CCCNC(=N)N)NC1=O)C(=O)N[C@@H](CCCCN)C(=O)N1CCC[C@H]1C(=O)N[C@@H](CC(=O)O)C(=O)N[C@@H](CC(N)=O)C(=O)N[C@@H](CC(=O)O)C(=O)N[C@@H](CCCCN)C(=O)N3)NC(=O)[C@H](C(C)C)NC(=O)[C@H](CC(C)C)NC(=O)[C@H](CC(N)=O)NC(=O)[C@@H]1CCCN1C(=O)[C@H](CCCNC(=N)N)NC2=O` (H-DCLGFMRKCKPDNDKCCRPNLVCSRTHKWCKYVF-NH2; disulfide 2-17, 9-23, 16-30), the IC50 was above 5000 nM in assay [1] and 230 nM in assay [2].

As for `CC[C@H](C)[C@@H]1NC(=O)[C@@H]2CSSC[C@@H]3NC(=O)[C@H](C(C)C)NC(=O)[C@H](CC(C)C)NC(=O)[C@H](CC(N)=O)NC(=O)[C@@H]4CCCN4C(=O)[C@H](CCCNC(=N)N)NC(=O)[C@H](CSSC[C@H](NC(=O)[C@@H](N)CC(=O)O)C(=O)N[C@@H](CC(C)C)C(=O)NCC(=O)N[C@@H](Cc4ccccc4)C(=O)N[C@@H](CCSC)C(=O)N[C@@H](CCCNC(=N)N)C(=O)N[C@@H](CCCCN)C(=O)N2)NC(=O)[C@H](CSSC[C@@H](C(=O)N[C@@H](CCCCN)C(=O)N[C@@H](Cc2ccc(O)cc2)C(=O)N[C@H](C(=O)N[C@@H](Cc2ccccc2)C(N)=O)C(C)C)NC(=O)[C@H](Cc2c[nH]c4ccccc24)NC(=O)[C@H](CCCCN)NC(=O)[C@H](CCCNC(=N)N)NC(=O)[C@H]([C@@H](C)O)NC(=O)[C@H](CCCNC(=N)N)NC(=O)[C@H](CO)NC3=O)NC(=O)[C@H](CCCCN)NC(=O)[C@H](CC(=O)O)NC(=O)[C@H](CC(N)=O)NC(=O)[C@H](CC(=O)O)NC(=O)[C@@H]2CCCN2C1=O` (H-DCLGFMRKCIPDNDKCCRPNLVCSRTRKWCKYVF-NH2; disulfide 2-17, 9-23, 16-30), the figures for the IC50 in assay [1] and in assay [2] were above 5000 nM and 450 nM, respectively.

As for `CC[C@H](C)[C@@H]1NC(=O)[C@@H]2CSSC[C@@H]3NC(=O)[C@H](C(C)C)NC(=O)[C@H](CC(C)C)NC(=O)[C@H](Cc4c[nH]c5ccccc45)NC(=O)[C@@H]4CCCN4C(=O)[C@H](CCCNC(=N)N)NC(=O)[C@H](CSSC[C@H](NC(=O)[C@@H](N)CC(=O)O)C(=O)N[C@@H](CC(C)C)C(=O)NCC(=O)N[C@@H](Cc4ccccc4)C(=O)N[C@@H](CCSC)C(=O)N[C@@H](CCCNC(=N)N)C(=O)N[C@@H](CCCCN)C(=O)N2)NC(=O)[C@H](CSSC[C@@H](C(=O)N[C@@H](CCCCN)C(=O)N[C@@H](Cc2ccc(O)cc2)C(=O)N[C@H](C(=O)N[C@@H](Cc2ccccc2)C(N)=O)C(C)C)NC(=O)[C@H](Cc2c[nH]c4ccccc24)NC(=O)[C@H](CCCCN)NC(=O)[C@H](Cc2cnc[nH]2)NC(=O)[C@H]([C@@H](C)O)NC(=O)[C@H](CCCNC(=N)N)NC(=O)[C@H](CO)NC3=O)NC(=O)[C@H](CCCCN)NC(=O)[C@H](CC(=O)O)NC(=O)[C@H](CC(N)=O)NC(=O)[C@H](CC(=O)O)NC(=O)[C@@H]2CCCN2C1=O` (H-DCLGFMRKCIPDNDKCCRPWLVCSRTHKWCKYVF-NH2; disulfide 2-17, 9-23, 16-30), the IC50 is above 5000 nM in assay [1] and 70 nM in assay [2].

Turning to `CC[C@H](C)[C@@H]1NC(=O)[C@@H]2CSSC[C@@H]3NC(=O)[C@H](C(C)C)NC(=O)[C@H](CC(C)C)NC(=O)[C@H](CC(N)=O)NC(=O)[C@@H]4CCCN4C(=O)[C@H](CCCNC(=N)N)NC(=O)[C@H](CSSC[C@H](NC(=O)[C@@H](N)CC(=O)O)C(=O)N[C@@H](CC(C)C)C(=O)NCC(=O)N[C@@H](Cc4ccccc4)C(=O)N[C@@H](Cc4cc5ccccc5[nH]4)C(=O)N[C@@H](CCCNC(=N)N)C(=O)N[C@@H](CCCCN)C(=O)N2)NC(=O)[C@H](CSSC[C@@H](C(=O)N[C@@H](CCCCN)C(=O)N[C@@H](Cc2ccc(O)cc2)C(=O)N[C@H](C(=O)N[C@@H](Cc2ccccc2)C(N)=O)C(C)C)NC(=O)[C@H](Cc2c[nH]c4ccccc24)NC(=O)[C@H](CCCCN)NC(=O)[C@H](Cc2cnc[nH]2)NC(=O)[C@H]([C@@H](C)O)NC(=O)[C@H](CCCNC(=N)N)NC(=O)[C@H](CO)NC3=O)NC(=O)[C@H](CCCCN)NC(=O)[C@H](CC(=O)O)NC(=O)[C@H](CC(N)=O)NC(=O)[C@H](CC(=O)O)NC(=O)[C@@H]2CCCN2C1=O`, the IC50 in assay [1] worked out at 3400 nM; in assay [2], 30 nM.

As usually defined, the IC50 is the midpoint of a concentration-inhibition curve.
